Active and inactive are the calls of the source. No cut-off for these calls is given here.
Legend:
Assay type in all cases: functional, cell-based
HeLa [1] = assay: Cell cycle arrest in human HeLa cells assessed as increase in G1 phase cells after 24 hrs by flow cytometry using propidium iodide staining
Method in brief: (§1)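 After 24 h drug exposure at 37 °C, HeLa cells were trypsinized. About 1 × 10⁶ cells were washed twice in cold PBS and fixed overnight in chilled 75% methanol at −20 °C. DNA content was measured by propidium iodide flow cytometry, and the percentage of cells in each cycle phase was calculated. Untreated cultures served as controls.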

HeLa [2] = assay: Antiproliferative activity against human HeLa cells after 24 hrs by WST-1 assay
Method in brief: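 HeLa cells grown in RPMI 1640 with 10% inactivated FBS, penicillin, streptomycin and L-glutamine at 37 °C under 5% CO2. They were trypsinized, seeded at 5 × 10³ cells/well, and left 12 h. Compounds were added at five concentrations for 24 h. WST-1 was added and absorbance read at 450 nm. IC50 was calculated from absorbance.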

HeLa [3] = assay: Decrease in Rb phosphorylation in human HeLa cells after 24 hrs by Western blotting
Method in brief: (§2)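 HeLa cells were treated 24 h, trypsinized, washed in ice-cold PBS and lysed on ice in RIPA with PMSF. Lysates were clarified at 12,000 rpm, 4 °C, 15 min, and protein was measured by Bradford. Extracts ran on 12% SDS–PAGE onto PVDF, with milk/Tween blocking for 2 h. Rabbit anti-cyclin D1 and anti-Rb (1:100) and biotinylated anti-rabbit (1:400) were each applied 1 h at 37 °C, with ABC detection. β-actin was the loading control.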

HeLa [4] = assay: Cell cycle arrest in human HeLa cells assessed as decrease in G2-M phase cells after 24 hrs by flow cytometry using propidium iodide staining; method in brief: as §1
HeLa [5] = assay: Cell cycle arrest in human HeLa cells assessed as decrease in S phase cells after 24 hrs by flow cytometry using propidium iodide staining; method in brief: as §1
HeLa [6] = assay: Decrease in Rb protein expression in human HeLa cells after 24 hrs by Western blotting; method in brief: as §2
HeLa [7] = assay: Decrease in CyclinD1 protein expression in human HeLa cells after 24 hrs by Western blotting; method in brief: as §2

Q: With `C=C[C@]1(C)CC[C@@H](C(=C)CNC(C)C)C[C@H]1C(=C)C` as the compound, how does the Activity (HeLa [1]) read?
A: Active

Q: What about the IC50 (HeLa [2]) of the same compound?
A: 0.04 µM

Q: For `C=C[C@]1(C)CC[C@@H](C(=C)CN(CC)CC)C[C@H]1C(=C)C`, which Activity (HeLa [1]) is on record?
A: Active

Q: What about the IC50 (HeLa [2]) of the same compound?
A: 14.3 µM

Q: For `C=C[C@]1(C)CC[C@@H](C(=C)CNC2CCCC2)C[C@H]1C(=C)C`, which Activity (HeLa [1]) is on record?
A: Active

Q: What about the IC50 (HeLa [2]) of the same compound?
A: 0.52 µM

Q: With `C=C[C@]1(C)CC[C@@H](C(=C)CNCCCC)C[C@H]1C(=C)C` as the compound, how does the Activity (HeLa [3]) read?
A: Active

Q: What about the Activity (HeLa [4]) of the same compound?
A: Active

Q: And the Activity (HeLa [5])?
A: Active

Q: What about the Activity (HeLa [6]) of the same compound?
A: inactive

Q: What about the Activity (HeLa [1]) of the same compound?
A: Active

Q: What about the Activity (HeLa [7]) of the same compound?
A: Active

Q: What about the IC50 (HeLa [2]) of the same compound?
A: 10.8 µM

Q: With `C=C[C@]1(C)CC[C@@H](C(=C)Cn2ccnc2)C[C@H]1C(=C)C` as the compound, how does the Activity (HeLa [1]) read?
A: Active

Q: What about the IC50 (HeLa [2]) of the same compound?
A: 15.7 µM

Q: What does the source list for `C=C[C@]1(C)CC[C@@H](C(=C)COCCCC)C[C@H]1C(=C)C`?
A: Activity (HeLa [1]): Active; IC50 (HeLa [2]): 266 µM

Q: `C=C[C@]1(C)CC[C@@H](C(=C)CNC2CCCCCCC2)C[C@H]1C(=C)C` was tested. Which Activity (HeLa [1]) did it give?
A: Active

Q: And the IC50 (HeLa [2])?
A: 5.9 µM

Q: For `C=C[C@]1(C)CC[C@@H](C(=C)COC)C[C@H]1C(=C)C`, which Activity (HeLa [1]) is on record?
A: Active

Q: What about the IC50 (HeLa [2]) of the same compound?
A: 212 µM

Q: How did the Activity (HeLa [1]) turn out when `C=C[C@]1(C)CC[C@@H](C(=C)COCC)C[C@H]1C(=C)C` was run?
A: Active

Q: And the IC50 (HeLa [2])?
A: 106 µM

Q: `C=C[C@]1(C)CC[C@@H](C(=C)CNC(C)(C)C)C[C@H]1C(=C)C` was tested. Which Activity (HeLa [1]) did it give?
A: Active

Q: What about the IC50 (HeLa [2]) of the same compound?
A: 25.4 µM

Q: For `C=C[C@]1(C)CC[C@@H](C(=C)C)C[C@H]1C(=C)C`, which Activity (HeLa [1]) is on record?
A: Active

Q: And the IC50 (HeLa [2])?
A: 236 µM

Q: `C=C[C@]1(C)CC[C@@H](C(=C)COCCOC)C[C@H]1C(=C)C` was tested. Which Activity (HeLa [1]) did it give?
A: Active

Q: What about the IC50 (HeLa [2]) of the same compound?
A: 238 µM

Q: How did the Activity (HeLa [1]) turn out when `C=C[C@]1(C)CC[C@@H](C(=C)CNC2CCCCC2)C[C@H]1C(=C)C` was run?
A: Active

Q: What about the IC50 (HeLa [2]) of the same compound?
A: 3.39 µM

— ChEMBL document CHEMBL1143359, “Synthesis and in vitro anti-proliferative activity of beta-elemene monosubstituted derivatives in HeLa cells mediated through arrest of cell cycle at the G1 phase” (Bioorg Med Chem, 2009)
